# Experimental data pooled from the literature.
# Compare with care: the assays were run in different laboratories.
Compound,organism,assay,system,conditions,measurement,result
O=c1[nH]c(=O)n([C@H]2C[C@H](O)[C@@H](CO)O2)cc1/C=C/Br,Human alphaherpesvirus 1,cytopathic effect,HEL,,EC50,2000 nM
OC(Cn1cncn1)(Cn1cncn1)c1ccc(F)cc1F,Aspergillus niger,microbial killing,,,MFC,40 µM
CC[C@H](C)C[C@H](C)CCCCCCCCC(=O)N[C@H]1C[C@@H](O)[C@@H](NCCN)NC(=O)[C@@H]2[C@@H](O)CCN2C(=O)[C@H]([C@H](O)CCN)NC(=O)[C@H]([C@H](O)[C@@H](O)c2ccc(O)cc2)NC(=O)[C@@H]2C[C@@H](O)CN2C(=O)[C@H]([C@@H](C)O)NC1=O,Lodderomyces parapsilosis,"microbial growth, broth dilution",ATCC22019,,MIC,0.5 µg/mL
Nc1ccn(C[C@@H](CO)OCP(=O)(O)O)c(=O)n1,Human alphaherpesvirus 1,cytopathic effect,HEL,,EC50,2000 nM
CCOC(=O)c1ccccc1S(=O)(=O)NC(=O)Nc1nc(Cl)cc(OC)n1,Lodderomyces parapsilosis,"microbial growth, broth dilution",,24 h,MIC50,1.1 µM
Nc1nc2c(ncn2COCCO)c(=O)[nH]1,Human alphaherpesvirus 1,cytopathic effect,HEL,,EC50,200 nM
O=[N+]([O-])c1ccc(C2=[N+]([O-])c3ccccc3N3CCN=C23)cc1,Bacteroides fragilis,microbial growth,,,MIC50,≤ 0.06 µg/mL
Cn1cnc2nc(NCc3ccc(Cl)c(Cl)c3)[nH]c(=O)c21,Bacteroides fragilis,"microbial growth, agar dilution",,48 h,MIC,> 32 µg/mL
Cc1ncc([N+](=O)[O-])n1CCO,Bacteroides fragilis,microbial growth,,,MIC50,0.5 µg/mL
CCCCCOc1ccc(-c2cc(-c3ccc(C(=O)N[C@H]4C[C@@H](O)[C@@H](O)NC(=O)[C@@H]5[C@@H](O)[C@@H](C)CN5C(=O)[C@H]([C@H](O)CC(N)=O)NC(=O)[C@H]([C@H](O)[C@@H](O)c5ccc(O)c(OS(=O)(=O)O)c5)NC(=O)[C@@H]5C[C@@H](O)CN5C(=O)[C@H]([C@@H](C)O)NC4=O)cc3)no2)cc1,Lodderomyces parapsilosis,microbial growth,,,MIC90,4 µg/mL
CC(C)[C@H](N)C(=O)OCCCCCn1cnc2nc(NCc3ccc(Cl)c(Cl)c3)[nH]c(=O)c21,Bacteroides fragilis,"microbial growth, agar dilution",,48 h,MIC,> 32 µg/mL
O=C(NCc1ccc2c(c1)OCO2)c1ccc(Br)cc1F,Aspergillus brasiliensis,microbial growth,ATCC16404,72 h,MIC,> 200 µM
